This is a sample that favours compounds with a hit; in the whole collection about 1.8% have one here.
Runt-CBFb FRET – inhibitors of human RUNX1 Runt domain binding to CBFb; Cerulean-Runt/Venus-CBFb FRET ratio 530/480, 1 h; inhibition, % at 20 µM; 0.46% of 220,000 active;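 active = inhibition over about 50% at 20 µM in the single-dose screen, limit read from the data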
Target sequence (Q01196 whole entry, looked up, the tested form may be a part): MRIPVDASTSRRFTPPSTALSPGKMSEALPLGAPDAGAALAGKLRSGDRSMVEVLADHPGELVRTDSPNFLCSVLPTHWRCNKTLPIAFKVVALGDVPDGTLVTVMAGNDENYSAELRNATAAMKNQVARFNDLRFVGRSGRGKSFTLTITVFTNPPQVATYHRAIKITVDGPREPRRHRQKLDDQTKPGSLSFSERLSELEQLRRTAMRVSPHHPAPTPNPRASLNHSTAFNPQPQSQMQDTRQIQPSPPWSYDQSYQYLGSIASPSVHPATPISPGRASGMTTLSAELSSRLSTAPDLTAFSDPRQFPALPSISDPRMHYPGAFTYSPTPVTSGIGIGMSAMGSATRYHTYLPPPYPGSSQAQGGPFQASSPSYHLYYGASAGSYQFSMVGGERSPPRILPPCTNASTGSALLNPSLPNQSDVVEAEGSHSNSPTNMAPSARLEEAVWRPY
Target sequence (Q13951 whole entry, looked up, the tested form may be a part): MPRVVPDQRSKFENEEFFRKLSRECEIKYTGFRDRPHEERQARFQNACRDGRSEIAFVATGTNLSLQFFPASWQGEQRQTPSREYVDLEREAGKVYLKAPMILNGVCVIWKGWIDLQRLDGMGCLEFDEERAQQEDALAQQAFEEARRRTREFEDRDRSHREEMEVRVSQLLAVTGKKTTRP
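Buffer or medium: Tris pH 7.5 buffer with BSA. Assay system: Cerulean-labeled Runt domain protein. Amount: each fluorescent fusion protein 100 nM. Read-out basis: loss of energy transfer signal. Incubation: 1 h compound exposure, room temperature. Probe or stimulus: Venus-CBFb binding partner, 100 nM. Detection: FRET, excitation 422 nm, emission at 530 and 480 nm.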
RanGTP-Imp inh – disruptors of Ran-importin-beta complex formation – biochemical, FRET, CFP-Ran, YFP-importin-beta, homogeneous, primary screen | AID 2216 | 1.1% of 300,000 active | inhibition, % (concentration not given with the values) | cell-free CFP-Ran/YFP-importin-beta FRET ratio;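 active = more than half of the replicate wells show a fall in the fluorescence ratio signal beyond about 16%, limit read from the data, passing the limit was not always enough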
Runt-SMMHC FRET – blocks binding of human RUNX1 Runt domain to CBFb-SMMHC. inhibition, % at 20 µM. 0.74% of 220,000 active. Q01196+Q13951. Cerulean-Runt/Venus-CBFb-SMMHC FRET ratio 530/480, 1 h;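 active = mean inhibition across duplicate retests at 20 µM reaching about 50%, limit read from the data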;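 also: inhibitors lower the FRET ratio by blocking Runt binding to CBFb-SMMHC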
Hck-Nef inh – inhibitors of human Hck kinase activated by Nef | inhibition, % at 20 µM | AID 463187 | Recombinant Hck-YEEI plus Nef, Z-Lyte FRET kinase assay | 0.68% of 220,000 active | P08631;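 active = Hck-Nef kinase inhibition above about 50%, limit read from the data; inactive = inhibition below that limit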
Large screens that a line does not name were inactive.

CC(=O)N1CCc2c(sc(NC(=O)CN3C(=O)CCC3=O)c2C(N)=O)C1	RanGTP-Imp inh 23
Cc1nc(S/C(=C/c2ccc(-c3cc(Cl)ccc3C)o2)C(=O)O)n[nH]1	none
Cc1cc(/C=C2\SC(=S)NC2=O)c(C)n1-c1ccccc1	Hck-Nef inh 53
CN(C)NC(=S)Nc1ccc2nc(-c3ccccn3)c(-c3ccccn3)nc2c1	RanGTP-Imp inh 48
COc1cc(OC)c2c(=O)c(OC)c(-c3ccc(OC)c(OC)c3)oc2c1	Runt-SMMHC FRET 61.0
N#C/C(=C/c1ccc(N2CCCCCC2)o1)c1ccc(F)cc1	RanGTP-Imp inh 26.8 (no result: Runt-CBFb FRET, Runt-SMMHC FRET)
N#Cc1c2n(c3c(=O)n(CC(=O)c4ccc(Br)cc4)cnc13)CCCC2	none
O=C1CCC(c2ccccc2)N1C(=O)c1cccnc1 (stereo unspecified)	RanGTP-Imp inh 33.8
CCNc1c(NS(=O)(=O)c2ccc(Cl)s2)c(=O)oc2ccccc12	none (no result: Runt-CBFb FRET, Runt-SMMHC FRET, Hck-Nef inh)
CCOc1ccc(NC(=O)CCC(=O)c2ccc(OC)cc2)cc1	none (no result: Runt-CBFb FRET, Runt-SMMHC FRET, Hck-Nef inh)
CN1CCc2c(sc(NC(=O)CS(=O)(=O)c3ccc(F)cc3)c2C(N)=O)C1	RanGTP-Imp inh 163 (no result: Runt-CBFb FRET, Runt-SMMHC FRET, Hck-Nef inh)
Cc1ccc(-c2nc3ccsc3c(=O)[nH]2)cc1	none
Cc1cnc(NC(=O)c2ccc(OCC3CCCO3)cc2)s1 (stereo unspecified)	Hck-Nef inh 59
CCCCNc1cc(Cl)nc(N)n1	RanGTP-Imp inh 40.4
CC1CN(c2nc3ccccn3c(=O)c2/C=C(\C#N)C(=O)N2CCOCC2)CC(C)O1 (stereo unspecified)	none
COc1cc(C2CC(=O)Oc3c2c(=O)n(C)c2ccccc32)cc(OC)c1OC (stereo unspecified)	none (no result: Runt-CBFb FRET, Runt-SMMHC FRET)
CC(C)(C)c1ccc(C2=CC(c3ccccc3F)n3ncnc3N2)cc1 (stereo unspecified)	RanGTP-Imp inh 25.1 (no result: Runt-CBFb FRET, Runt-SMMHC FRET, Hck-Nef inh)
CC(C)Cn1c(SCC(=O)N2CC(=O)Nc3ccccc32)nc2ccccc21	none
CC(=O)N=c1c(C#N)cc2c(=O)n3cccc(C)c3nc2n1CCCOC(C)C	Runt-CBFb FRET 115, RanGTP-Imp inh 111, Runt-SMMHC FRET 82
CCN(CC(=O)NCc1cccs1)C(=O)c1cccc(S(=O)(=O)Nc2ccc(C)cc2)c1	none (no result: Runt-CBFb FRET, Runt-SMMHC FRET, Hck-Nef inh)
CCCCCCCCCCC(=O)NNC(=O)c1c(O)c2ccccc2n(CC)c1=O	none
Cc1ccc(C)n1-c1cc(S(=O)(=O)N2CCOCC2)ccc1N1CCCC1	RanGTP-Imp inh 33
CCN1C(=O)N/C(=C/c2ccc(Sc3ccc(C)cc3)o2)C1=O	RanGTP-Imp inh 23
CCCCC(=O)NNC(=S)NC(=O)c1cccc([N+](=O)[O-])c1	none
COCCN1C(=O)N[C@@H](c2ccccc2)[C@H](C(=O)OC)[C@H]1C	none (no result: Runt-CBFb FRET, Runt-SMMHC FRET, Hck-Nef inh)
Cc1c(O)c(CN(C)C)cc2c1oc(=O)c1ccccc12	none
Cc1cc(NC(=O)COc2c(C)cccc2C)no1	none
COc1ccccc1CCNC(=O)C(=O)NCCC1CCCCN1S(=O)(=O)c1ccccc1 (stereo unspecified)	RanGTP-Imp inh 37 (no result: Runt-CBFb FRET, Runt-SMMHC FRET, Hck-Nef inh)
CCCCn1c(=NC(=O)c2cccnc2)c(C#N)cc2c(=O)n3cccc(C)c3nc21	Runt-CBFb FRET 124, RanGTP-Imp inh 107, Runt-SMMHC FRET 58
O=C(NNC(=O)c1cccnc1)NC1CCCCC1	none
CCCCn1nc(C(=O)Oc2ccc3c(C)cc(=O)oc3c2)c2ccccc2c1=O	Runt-SMMHC FRET 58
C=CCN(CC=C)C(=S)NC(=O)Cc1cccc2ccccc12	none
O=c1[nH]c(SCc2cccc(F)c2)nc2c1CCCC2	none
CCc1c(C)sc(NC(=O)c2cccs2)c1C#N	none
COc1ccc(-c2cc(Cl)cc3c(=O)c4ccccc4n(C)c23)cc1F	RanGTP-Imp inh 112 (no result: Runt-CBFb FRET, Runt-SMMHC FRET, Hck-Nef inh)
COc1ccc(CN(C(=O)c2snc(C(N)=O)c2N)C(C(=O)NC(C)(C)C)c2ccco2)cc1 (stereo unspecified)	RanGTP-Imp inh inconclusive
Fc1ccc(NC(=S)NCc2cccnc2)cc1	RanGTP-Imp inh 93
Cc1c(NC(=O)CN2c3ccccc3CC2C)c(=O)n(-c2ccccc2)n1C (stereo unspecified)	none
Cc1cc(NC(=O)C(C)Oc2ccc(Cl)cc2Cl)no1 (stereo unspecified)	RanGTP-Imp inh 38 (no result: Runt-CBFb FRET, Runt-SMMHC FRET, Hck-Nef inh)
CC1OC2(C)OC(=N)C1(C#N)C(C#N)(C#N)C2c1ccccc1 (stereo unspecified)	RanGTP-Imp inh 23
COc1cc(SSc2cc(OC)cc([N+](=O)[O-])c2N)c(N)c([N+](=O)[O-])c1	Runt-SMMHC FRET 64
CC(Oc1ccc2ccc(=O)oc2c1)C(=O)NC1CCN(Cc2ccccc2)CC1 (stereo unspecified)	none (no result: Runt-CBFb FRET, Runt-SMMHC FRET, Hck-Nef inh)
CCN1C(=O)N/C(=C/c2ccc(C)o2)C1=O	none
Oc1nc(Nc2cccc(Cl)c2)sc1/C=C1\C=Nc2ccccc21	none

Screening results from PubChem BioAssay.
